Source: PMC6420351 (ACS chemical biology, 2019)

Legend:
CRBP1 [1] = target: T1, CRBP1 (Homo sapiens, UniProt P09455); experiment: Fluorescence atROL-replacing; type: binding; conditions: for binding to CRBP1: fluorescence titration of holo-CRBP1, 0–10 μM range for O-1918
T1 sequence (P09455 1-135): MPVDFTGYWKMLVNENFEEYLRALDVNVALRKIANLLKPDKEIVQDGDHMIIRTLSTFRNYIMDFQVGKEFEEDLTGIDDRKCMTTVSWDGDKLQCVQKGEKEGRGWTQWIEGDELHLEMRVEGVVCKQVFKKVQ

CRBP4 = target: T2, CRBP4 (Homo sapiens, UniProt Q96R05); experiment: Co-crystallization / X-ray structure of CRBP4 with ligand; type: binding; conditions: crystal structure PDB 6E6K
T2 sequence (Q96R05 1-134): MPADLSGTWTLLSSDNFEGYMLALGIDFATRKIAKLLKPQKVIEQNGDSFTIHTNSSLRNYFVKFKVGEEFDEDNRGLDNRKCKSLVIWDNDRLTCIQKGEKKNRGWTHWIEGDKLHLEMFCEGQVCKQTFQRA
How it was run: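 CRBP4 purified with a final 0–0.5 M NaCl gradient in 10 mM Tris/HCl pH 8.0, then concentrated to 6 mg mL−1. Protein preincubated with test compound. Crystallised in 0.2 M NaCl, 0.1 M BisTris pH 6.5, 25% PEG 3350 (w/v) by sitting-drop vapour diffusion at RT.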

[2] = test system: light-induced retinal damage; experiment: Bright light-induced retinal degeneration; type: in vivo, Balb/cJ mice; conditions: IP injection 1.5 h prior to light; OCT and histology a week later
RDH5 = target: T3, RDH5 (Bos taurus, UniProt Q27979); experiment: 11-cis-retinol oxidation assay in RPE microsomes; type: biochemical; conditions: bovine RPE microsomes preincubated with 10–50 μM
T3 sequence (Q27979 1-318): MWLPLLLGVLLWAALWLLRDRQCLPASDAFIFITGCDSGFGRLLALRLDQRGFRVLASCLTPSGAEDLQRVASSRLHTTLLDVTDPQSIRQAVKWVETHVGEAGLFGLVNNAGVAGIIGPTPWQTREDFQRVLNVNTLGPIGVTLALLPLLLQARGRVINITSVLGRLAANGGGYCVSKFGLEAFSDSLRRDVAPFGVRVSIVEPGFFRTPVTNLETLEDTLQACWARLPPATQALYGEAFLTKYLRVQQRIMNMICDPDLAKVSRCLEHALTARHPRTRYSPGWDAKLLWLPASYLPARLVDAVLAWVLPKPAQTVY
How it was run: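 Bovine RPE microsomes (~100 μg total protein) preincubated with 10–50 μM test compound (1:1 to 1:5 molar excess) in 20 mM Tris/HCl pH 8.0, 1% BSA, 20 μM NAD+. 11-cis-Retinol (10 μM) added; 30 °C, 10 min. Stopped with methanol containing 40 mM hydroxylamine, 15 min RT. Hexane extract run on normal-phase HPLC (isocratic 10% ethyl acetate/hexane), detected at 325 nm.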

rodents = conditions: previous studies of wound healing, vasodilation, diabetes; cited from earlier work
cannabinoid receptor 1 = conditions: cited from earlier work
[3] = test system: recovery of visual sensitivity; experiment: Scotopic full-field ERG recovery after photobleach; type: in vivo, Balb/cJ mice; conditions: 30 mg/kg; ERG 4 h after flash bleaching ~50% of visual pigment
[4] = Detection and quantification of abn-CBD in the ocular tissues; type: in vivo, Balb/cJ mice
How it was run: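 Balb/cJ mice (5–8 weeks, dark-adapted ≥24 h) given a single i.p. 15 mg kg−1 dose. At 1–15 h mice were anaesthetised with ketamine and PBS-perfused. Eyes homogenised in PBS/methanol with 100 pmol deuterated test-compound internal standard, then hexane-extracted, dried and redissolved in ethanol. Quantified by LC/MS on a C18 column (70–100% methanol/water over 10 min), positive-mode ESI ion trap.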

CRBP3 = target: T4, CRBP3 (Homo sapiens, UniProt P82980); experiment: Co-crystallization / X-ray structure of CRBP3 with ligand; type: binding; conditions: crystal structure PDB 6E5W
T4 sequence (P82980 1-135): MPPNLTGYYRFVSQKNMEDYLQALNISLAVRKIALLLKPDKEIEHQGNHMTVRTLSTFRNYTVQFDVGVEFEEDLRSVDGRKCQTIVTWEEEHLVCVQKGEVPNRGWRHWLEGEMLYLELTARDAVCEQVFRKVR
How it was run: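 Apo-CRBP3 (8 mg mL−1) preincubated 15 min with 300 μM test compound. Drops made from 1 μL protein plus 1 μL 0.2 M sodium malonate pH 5.0, 20% PEG 3350 (w/v). Grown by sitting-drop vapour diffusion at RT.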

RPE65 = RPE65 (Bos taurus, UniProt Q28175); experiment: RPE65 isomerization activity assay in RPE microsomes; type: biochemical; conditions: bovine RPE microsomes preincubated with 10–50 μM
RPE65, sequence (Q28175 whole entry): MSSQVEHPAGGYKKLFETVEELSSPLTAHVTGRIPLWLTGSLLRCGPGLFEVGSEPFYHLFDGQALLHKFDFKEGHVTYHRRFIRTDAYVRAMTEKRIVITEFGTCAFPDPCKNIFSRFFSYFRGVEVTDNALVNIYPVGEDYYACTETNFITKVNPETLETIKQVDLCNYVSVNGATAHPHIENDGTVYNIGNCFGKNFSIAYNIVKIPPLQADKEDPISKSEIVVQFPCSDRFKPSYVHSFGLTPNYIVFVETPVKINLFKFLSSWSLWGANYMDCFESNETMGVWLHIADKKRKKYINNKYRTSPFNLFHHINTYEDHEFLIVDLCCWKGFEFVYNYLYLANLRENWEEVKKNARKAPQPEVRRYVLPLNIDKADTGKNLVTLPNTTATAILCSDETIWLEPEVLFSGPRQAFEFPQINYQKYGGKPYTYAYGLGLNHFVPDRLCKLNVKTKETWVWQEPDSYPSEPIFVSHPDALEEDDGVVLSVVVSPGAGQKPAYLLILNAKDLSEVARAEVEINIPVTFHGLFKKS
How it was run: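 UV-bleached bovine RPE microsomes were the RPE65 source, reacting in the presence of CRALBP. Microsomes preincubated with 10–50 μM test compound (1:1 to 1:5 molar excess). Reaction started with atROL (final 10 μM) and run at 30 °C for 30 min. Products extracted with hexane and analysed by normal-phase HPLC.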

CRBP2 = target: T5, CRBP2 (Homo sapiens, UniProt P50120); experiment: Fluorescence-binding assay with CRBP2
T5 sequence (P50120 1-134): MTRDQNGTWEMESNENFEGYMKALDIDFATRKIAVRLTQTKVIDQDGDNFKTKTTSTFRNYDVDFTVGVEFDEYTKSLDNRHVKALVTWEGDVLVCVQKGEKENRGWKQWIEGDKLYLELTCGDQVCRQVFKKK

[5] = test system: visual cycle retinoid flow; experiment: Visual chromophore regeneration after flash; type: in vivo, Balb/cJ mice; conditions: 0.25 mg of compound 1.5 h prior to flash bleaching 75% of rhodopsin
How it was run: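 Dark-adapted (≥24 h) Balb/cJ mice given 0.25 mg test compound or DMSO 1.5 h before a flash bleaching 75% of rhodopsin. Kept dark, euthanised 1 min–8 h later; eyes frozen in liquid nitrogen. Under dim red light, eyes homogenised in 40 mM hydroxylamine in PBS/methanol (20 min RT), then hexane-extracted. Normal-phase HPLC (step ethyl acetate/hexane gradient) read at 325 and 360 nm, quantified against standards; n = 4, mean ± sd.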

cannabinoid receptor 2 = conditions: cited from earlier work
LRAT = target: T6, LRAT (Bos taurus, UniProt Q9BGL2); experiment: Retinol esterification assay in RPE microsomes; type: biochemical; conditions: bovine RPE microsomes preincubated with 10–50 μM
T6 sequence (Q9BGL2 1-230): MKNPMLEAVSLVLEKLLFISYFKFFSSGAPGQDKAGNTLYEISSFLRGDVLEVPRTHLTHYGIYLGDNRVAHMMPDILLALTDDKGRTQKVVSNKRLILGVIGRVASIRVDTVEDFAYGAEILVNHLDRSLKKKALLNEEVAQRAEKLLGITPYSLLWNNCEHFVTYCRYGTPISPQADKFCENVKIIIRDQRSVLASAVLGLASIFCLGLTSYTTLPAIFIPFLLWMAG
How it was run: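 UV-treated bovine RPE microsomes (~100 μg total protein) in 20 mM Tris/HCl pH 7.4, 1 mM DTT, 1% BSA. Test compound (10, 20 or 50 μM) added before atROL (final 10 μM). Initial rate taken after 5 min at RT, quenched with methanol, extracted with hexane. Normal-phase HPLC (isocratic 10% ethyl acetate/hexane, 325 nm). Retinyl esters quantified against synthetic standards.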

CRBP1 [6] = conditions: read-out: affinity for atROL; cited from earlier work

C=C(C)[C@@H]1CCC(C)=CC1c1c(O)cc(C)cc1O (stereo partly drawn) [CBDO, 5-methyl-2-[(6R)-3-methyl-6-prop-1-en-2-ylcyclohex-2-en-1-yl]benzene-1,3-diol]
Ki (CRBP1 [1]): ~1700 nM | fold increase of the Ki value (CRBP1 [1]; further increase relative to abn-CBDO): 6.3 fold

C=C(C)[C@@H]1CCC(C)=C[C@H]1c1c(OC)cc(C)cc1OC [O-1918, 1,3-dimethoxy-5-methyl-2-[(1R,6R)-3-methyl-6-prop-1-en-2-ylcyclohex-2-en-1-yl]benzene]
binding to CRBP1 (CRBP1 [1]): abolished the meaningful binding

C=C(C)[C@@H]1CCC(C)=C[C@H]1c1c(O)cc(O)cc1CCCCC [abn-CBD, 4-[(1R,6R)-3-Methyl-6-prop-1-en-2-ylcyclohex-2-en-1-yl]-5-pentylbenzene-1,3-diol]
binding to CRBP4 (CRBP4): bind abn-CBD similarly to CRBP1 | protection against light-induced retinal damage [2]: largely protected against the light-induced retinal damage | effect on RDH5 enzymatic activity (RDH5): did not cause a measurable decline | Ki (CRBP1 [1]): ~67 nM | toxicity in rodents (rodents): did not report toxicity | interaction with cannabinoid receptor 1 (cannabinoid receptor 1): does not interact | recovery of a-wave and b-wave amplitudes after light illumination [3]: slower | half-life ([4]; Balb/cJ, mouse, eye (PBS-perfused, homogenised), ip, 15 mg/kg): ~420 min | time of maximum ocular level after the injection ([4]; single IP dose 15 mg kg^−1): 2 h | maximum ocular level ([4]; single IP dose 15 mg kg^−1, PBS-perfused mouse eyes): 58 pmol/eye | binding to CRBP3 (CRBP3): bind abn-CBD similarly to CRBP1 | effect on RPE65 enzymatic activity (RPE65): did not cause a measurable decline | interaction with CRBP2 (CRBP2): absence of interaction | atROL level during chromophore regeneration [5]: transient accumulation of atROL | rate of 11-cis-retinal regeneration [5]: noticeably slower | rate of all-trans-retinal clearance vs control [5]: no differences | interaction with cannabinoid receptor 2 (cannabinoid receptor 2): does not interact | effect on LRAT enzymatic activity (LRAT): did not cause a measurable decline

C=C(C)[C@@H]1CCC(C)=C[C@H]1c1c(C)cc(O)cc1O [abn-CBDO, 5-methyl-4-[(1R,6R)-3-methyl-6-prop-1-en-2-ylcyclohex-2-en-1-yl]benzene-1,3-diol]
apparent affinity lowered compared with abn-CBD (CRBP1 [1]; fold change of Ki vs abn-CBD): 4.3 times

CC1=C(/C=C/C(C)=C/C=C/C(C)=C/CO)C(C)(C)CCC1 [atROL, all-trans-retinol]
Ki (CRBP1 [1]): ~34 nM | Kd (CRBP1 [6]): < 1 nM

C=C(C)[C@H]1CC=C(C)CC1 [limonene]
binding to CRBP1 (CRBP1 [1]): did not observe limonene interacting
